According to PMC11400628 (Protein Science : A Publication of the Protein Society, 2024):

What was measured:
CaMKIIα W403L hub [1] = target: T1, CaMKIIα W403L hub (Homo sapiens, UniProt Q9UQM7, W403L); assay: Thermal shift assay; format: binding; conditions: DSF, mean ± SEM, n = 3
T1 sequence (Q9UQM7 345-475 W403L): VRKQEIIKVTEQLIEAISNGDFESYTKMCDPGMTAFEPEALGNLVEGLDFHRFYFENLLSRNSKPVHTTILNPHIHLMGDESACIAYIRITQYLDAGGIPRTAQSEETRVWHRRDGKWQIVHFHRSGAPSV

CaMKIIα holoenzyme = CaMKIIα holoenzyme (Homo sapiens, UniProt Q9UQM7); assay: ADP-Glo kinase assay, syntide-2 phosphorylation; format: biochemical; conditions: sub-maximal (30 nM) CaM; concentrations up to 5–10 mM
CaMKIIα holoenzyme, sequence (Q9UQM7 whole entry): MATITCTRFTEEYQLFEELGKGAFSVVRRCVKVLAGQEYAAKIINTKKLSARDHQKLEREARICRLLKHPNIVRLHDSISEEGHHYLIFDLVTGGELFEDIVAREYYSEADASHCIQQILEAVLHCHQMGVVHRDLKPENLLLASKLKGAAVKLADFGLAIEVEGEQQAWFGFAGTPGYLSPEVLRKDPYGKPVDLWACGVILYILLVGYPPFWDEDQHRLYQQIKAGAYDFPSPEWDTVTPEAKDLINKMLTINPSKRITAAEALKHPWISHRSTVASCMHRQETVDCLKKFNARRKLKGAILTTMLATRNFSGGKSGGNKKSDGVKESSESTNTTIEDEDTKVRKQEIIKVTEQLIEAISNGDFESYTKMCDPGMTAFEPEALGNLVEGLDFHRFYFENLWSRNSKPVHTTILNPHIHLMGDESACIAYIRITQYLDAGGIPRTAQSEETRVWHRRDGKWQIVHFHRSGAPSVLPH

CaMKIIα WT hub [2] = target: T2, CaMKIIα WT hub (Homo sapiens, UniProt Q9UQM7); assay: Small-angle X-ray scattering, CaMKIIα WT hub; conditions: CaMKIIα WT hub 1.2–3.9 mg/mL; PIPA 200 μM, HOCPCA 1000 μM, 5-HDC 100 μM
T2 sequence (Q9UQM7 345-475): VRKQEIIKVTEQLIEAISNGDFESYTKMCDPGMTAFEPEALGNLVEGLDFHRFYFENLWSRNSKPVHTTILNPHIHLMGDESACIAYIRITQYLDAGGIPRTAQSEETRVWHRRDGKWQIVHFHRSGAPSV

CaMKIIα WT hub [3] = target: T2, CaMKIIα WT hub; assay: Thermal shift assay; format: binding; conditions: for maximum ∆Tm: DSF, mean ± SEM, n = 3
GHB binding site = conditions: low-affinity; ref Wellendorph et al., 2009; cited from earlier work
CaMKIIα W403L hub [4] = target: T1, CaMKIIα W403L hub; assay: Mass photometry, CaMKIIα W403L hub; conditions: CaMKIIα W403L hub 100–500 nM, incubated with 200 μM PIPA
Procedure, shortened: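 Mass photometry. The instrument was calibrated with apoferritin, BSA and […]. Purified W403L hub (1.5 mg/mL) was incubated 90 min with 200 μM test compound, then desalted into MES buffer (20 mM MES, 150 mM NaCl, 1 mM DTT, pH 6.0) plus compound. It was diluted to 500, 200 and 100 nM and recorded for 60 s, with a buffer blank before each run. Single-molecule mass histograms were built.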

CaMKIIα 6x hub [5] = target: T3, CaMKIIα 6x hub (Homo sapiens, UniProt Q9UQM7, E355Q/F467M/I414M/I464H/T354N/T412N); assay: Intrinsic tryptophan fluorescence assay; format: binding; conditions: pIC50, quenching of intrinsic tryptophan fluorescence, purified CaMKIIα 6x hub
T3 sequence (Q9UQM7 345-475 T354N/E355Q/T412N/I414M/I464H/F467M): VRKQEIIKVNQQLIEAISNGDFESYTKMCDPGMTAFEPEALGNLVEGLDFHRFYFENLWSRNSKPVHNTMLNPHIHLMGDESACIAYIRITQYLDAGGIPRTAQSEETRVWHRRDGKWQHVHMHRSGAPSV
Procedure, shortened: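 Purified human CaMKIIα 6x hub (residues 345–475 with six stabilising mutations). Intrinsic Trp fluorescence was read at 25°C across a test compound series (e.g. 0.43–12.1 μM). Signals were background-corrected for compound in buffer, then normalised between hub alone and the high-concentration plateau. IC50 came from a variable-slope log(inhibitor)-response fit of pooled data, n = 3.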

CaMKIIα W403L hub [6] = target: T1, CaMKIIα W403L hub; assay: Surface plasmon resonance, immobilized CaMKIIα W403L hub; format: binding
Procedure, shortened: (§1)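 SPR at 25°C. Purified hub (WT or W403L) was amine-coupled to the sensor in 20 mM NaAc, pH 5. Test compound was injected as twofold dilutions in MES running buffer (20 mM MES, 150 mM NaCl, 1 mM DTT, pH 6), with blank and reference-surface subtraction. Equilibrium responses versus concentration were fitted to a 1:1 Langmuir isotherm for KD. Independent experiments: WT n = 3, W403L n = 2.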

CaMKIIα W403L hub [7] = target: T1, CaMKIIα W403L hub; assay: Small-angle X-ray scattering, CaMKIIα W403L hub; conditions: CaMKIIα W403L hub 6.8 mg/mL, PIPA 200 μM
Procedure, shortened: (§2)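 SAXS. Purified hub constructs were buffer-exchanged by spin desalting into 20 mM MES, 150 mM NaCl, 1 mM DTT, pH 6.0, with or without 200 μM test compound, and measured as dilution series of 1–7 mg/mL protein at 20–22°C. Frames were radially averaged, buffer-subtracted and merged, scaled by concentration. Curves were fitted with dodecamer, tetradecamer, mixed or stacked-dodecamer models.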

CaMKIIα WT hub [8] = target: T2, CaMKIIα WT hub; assay: Mass photometry, CaMKIIα WT hub; conditions: CaMKIIα WT hub 100–500 nM, incubated with 200 μM PIPA
CaMKIIα WT hub [9] = target: T2, CaMKIIα WT hub; assay: Surface plasmon resonance, immobilized CaMKIIα WT hub; format: binding
Procedure, shortened: as §1

CaMKIIα 6x hub [10] = target: T3, CaMKIIα 6x hub; assay: Small-angle X-ray scattering, CaMKIIα 6x hub; conditions: CaMKIIα 6x hub 6.7 mg/mL, PIPA 200 μM
Procedure, shortened: as §2

[11] = target: human CaMKIIα W403L hub domain (human) (UniProt Q9UQM7); assay: mass photometry
SAXS = target: the molecule itself; assay: SAXS

O=C(O)C1=CC(O)CC1 (stereo not shown) [HOCPCA, 3‐hydroxycyclopent‐1‐enecarboxylic acid, reference compound]
maximum ∆Tm (CaMKIIα W403L hub [1]): 15.2 ± 1.0 °C
effect on syntide-2 substrate phosphorylation (CaMKIIα holoenzyme): neither of the compounds affected substrate phosphorylation
self-association / oligomeric state of hub (SAXS) (CaMKIIα WT hub [2]): not observed
maximum ∆Tm (CaMKIIα WT hub [3]): 11.5 ± 0.6 °C

CC(=O)O [acetate]
Ki (GHB binding site): > 100000 nM
effect on syntide-2 substrate phosphorylation (CaMKIIα holoenzyme): neither of the compounds affected substrate phosphorylation

O=C(O)Cc1cn2nc(-c3ccc(Cl)cc3)ccc2n1 [PIPA, 2‐(6‐(4‐chlorophenyl)imidazo[1,2‐b]pyridazine‐2‐yl)acetic acid]
maximum ∆Tm (CaMKIIα W403L hub [1]): 24.5 ± 0.4 °C
change in MW (mass photometry) (CaMKIIα W403L hub [4]): did not display any change in MW
IC50 (CaMKIIα 6x hub [5]): 5010 nM
Kd (CaMKIIα W403L hub [6]): 2800 ± 130 nM
self-association of hub (SAXS) (CaMKIIα W403L hub [7]): no self‐association was detected
self-association / oligomeric state of hub (SAXS) (CaMKIIα WT hub [2]): induced self‐association
molecular weight species (mass photometry) (CaMKIIα WT hub [8]): displayed a shoulder on the main peak around 220 kDa as well as a much larger species at 372 kDa
Kd (CaMKIIα WT hub [9]): 2900 ± 600 nM
maximum ∆Tm (CaMKIIα WT hub [3]): 13.04 ± 0.09 °C
maximum ∆Tm less compared to 5-HDC (CaMKIIα WT hub [3]; difference PIPA vs 5-HDC): 10.7 °C
self-association of hub (SAXS) (CaMKIIα 6x hub [10]): no self‐association was detected

human CaMKIIα W403L hub domain (from UniProt Q9UQM7 345-475) (domain or fragment)
stoichiometry N [11]: 12

B1: human CaMKIIα wild-type (WT) hub domain (domain or fragment, UniProt Q9UQM7 345-475, looked up)
chain: VRKQEIIKVTEQLIEAISNGDFESYTKMCDPGMTAFEPEALGNLVEGLDFHRFYFENLWSRNSKPVHTTILNPHIHLMGDESACIAYIRITQYLDAGGIPRTAQSEETRVWHRRDGKWQIVHFHRSGAPSV
stoichiometry N (SAXS): 12
